Laboratory results published in ChEMBL document CHEMBL1123609, “Synthesis, conformational considerations, and estrogen receptor binding of diastereoisomers and enantiomers of 1-[4-[2-(dimethylamino)ethoxy]phenyl]-1,2-diphenylbutane (dihydrotamoxifen)” (1987).

What was measured:
[1] = molecular target: Estrogen receptor (Homo sapiens) (UniProt Q92731+P03372); test: Relative binding affinity for estrogen receptor of MCF-7 cells; assay type: cell-based; conditions: MCF7
Outline: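 Whole MCF-7 cells incubated 50 min at 37 °C with 10^-9 M [3H]estradiol, without or with test compound or unlabeled estradiol reference (10^-10 to 10^-6 M). Bound material extracted with EtOH and receptor-bound [3H]estradiol measured. RBA calculated as in the calf uterine cytosol competition assay.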

MCF7 [2] = test: Effect on the MCF-7 cell growth at 10e-6 M; assay type: functional, Homo sapiens
Outline: (§1)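 MCF-7 cells seeded at 5000 cells/mL; compounds added after 24 h, final 10^-8, 10^-7 and 10^-6 M, alone or with 10^-8 M estradiol. After 5 days of culture, monolayer fixed in 90% ethanol and stained with hematoxylin; absorbance read at 540 nm as a measure of cell number. Mean of four separate cultures, expressed as percentage of control.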

MCF7 [3] = test: Effect on the MCF-7 cell proliferation at 10e-7 M; assay type: functional, Homo sapiens; outline: as §1
MCF7 [4] = test: Effect on the MCF-7 cell proliferation at 10e-8 M; assay type: functional, Homo sapiens; outline: as §1

Relative binding affinity [1]	Compound	Activity (MCF7 [2])	Activity (MCF7 [3])	Activity (MCF7 [4])
0.02	CC[C@@H](c1ccccc1)[C@H](c1ccccc1)c1ccc(OCCN(C)C)cc1	–	–	–
–	CC/C(=C(\c1ccccc1)c1ccc(O)cc1)c1ccccc1	0.131	0.12	0.121
–	CC/C(=C(\c1ccccc1)c1ccc(O)cc1)c1ccccc1.C[C@]12CC[C@@H]3c4ccc(O)cc4CC[C@H]3[C@@H]1CC[C@@H]2O	0.108	0.138	0.229
0.04	CC[C@H](c1ccccc1)[C@@H](c1ccccc1)c1ccc(OCCN(C)C)cc1	–	–	–
–	CC/C(=C(/c1ccccc1)c1ccc(O)cc1)c1ccccc1	0.428	0.486	0.557
–	CC/C(=C(/c1ccccc1)c1ccc(O)cc1)c1ccccc1.C[C@]12CC[C@@H]3c4ccc(O)cc4CC[C@H]3[C@@H]1CC[C@H]2O	0.41	0.607	0.696
